Test results reported in ChEMBL document CHEMBL1781932 (J Med Chem, 2011).
≈ marks a conversion by molar mass, not a printed value.

Assays:
Assay type in all cases: functional
[1] = test system: Staphylococcus aureus; assay: Antimicrobial activity against tetracycline-resistant Staphylococcus aureus isolate 158 harboring tetK gene by CLSI dilution method
[2] = test system: Streptococcus pneumoniae; assay: Antimicrobial activity against tetracycline-susceptible Streptococcus pneumoniae isolate 106 by CLSI dilution method
In short: (§1)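 Broth microdilution per CLSI in fresh cation-adjusted Mueller Hinton broth, kept at 4 °C before testing, with defibrinated horse blood added as appropriate. Strains were from ATCC. MIC in µg/mL. Runs were accepted when comparator antibiotics against ATCC quality-control strains fell within recommended ranges.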

[3] = test system: Staphylococcus aureus; assay: Antimicrobial activity against tetracycline-susceptible Staphylococcus aureus isolate 101 by CLSI dilution method
[4] = test system: Klebsiella pneumoniae; assay: Antimicrobial activity against tetracycline-resistant Klebsiella pneumoniae isolate 153 harboring tetA gene by CLSI dilution method
[5] = test system: Pseudomonas aeruginosa; assay: Antimicrobial activity against tetracycline-susceptible Pseudomonas aeruginosa isolate 111 by CLSI dilution method; in short: as §1
[6] = test system: Enterobacter cloacae; assay: Antimicrobial activity against tetracycline-susceptible Enterobacter cloacae isolate 108 by CLSI dilution method; in short: as §1
[7] = test system: Enterococcus faecalis; assay: Antimicrobial activity against tetracycline-resistant Enterococcus faecalis isolate 159 harboring […] gene by CLSI dilution method
[8] = test system: Enterococcus faecalis; assay: Antimicrobial activity against tetracycline-susceptible Enterococcus faecalis isolate 103 by CLSI dilution method; in short: as §1
[9] = test system: Acinetobacter baumannii; assay: Antimicrobial activity against tetracycline-susceptible Acinetobacter baumannii isolate 110 by CLSI dilution method; in short: as §1
[10] = test system: Escherichia coli; assay: Antimicrobial activity against tetracycline-susceptible Escherichia coli isolate 107 by CLSI dilution method; in short: as §1
[11] = test system: Klebsiella pneumoniae; assay: Antimicrobial activity against tetracycline-susceptible Klebsiella pneumoniae isolate 109 by CLSI dilution method; in short: as §1
[12] = test system: Staphylococcus aureus; assay: Antimicrobial activity against methicillin-, tetracycline-resistant Staphylococcus aureus isolate 161 harboring tetM gene by CLSI dilution method
[13] = test system: Escherichia coli; assay: Antimicrobial activity against tetracycline-resistant Escherichia coli isolate 155 harboring tetA gene by CLSI dilution method
[14] = test system: Streptococcus pneumoniae; assay: Antimicrobial activity against tetracycline-resistant Streptococcus pneumoniae isolate 160 harboring tetM gene by CLSI dilution method

SMILES	MIC [1] [µg/mL]	MIC [2] [µg/mL]	MIC [3] [µg/mL]	MIC [4] [µg/mL]	MIC [5] [µg/mL]	MIC [6] [µg/mL]	MIC [7] [µg/mL]	MIC [8] [µg/mL]	MIC [9] [µg/mL]	MIC [10] [µg/mL]	MIC [11] [µg/mL]	MIC [12] [µg/mL]	MIC [13] [µg/mL]	MIC [14] [µg/mL]
CN(C)[C@@H]1C(O)=C(C(N)=O)C(=O)[C@@]2(O)C(O)=C3C(=O)c4c(cc5ccc(CN6CC(O)C6)cc5c4O)C[C@H]3C[C@@H]12	1 (≈ 1.82 µM)	0.0625 (≈ 0.114 µM)	0.5 (≈ 0.91 µM)	8 (≈ 14.6 µM)	32 (≈ 58.2 µM)	2 (≈ 3.64 µM)	4 (≈ 7.28 µM)	0.5 (≈ 0.91 µM)	4 (≈ 7.28 µM)	1 (≈ 1.82 µM)	4 (≈ 7.28 µM)	4 (≈ 7.28 µM)	8 (≈ 14.6 µM)	0.5 (≈ 0.91 µM)
COC1CN(Cc2ccc3cc4c(c(O)c3c2)C(=O)C2=C(O)[C@]3(O)C(=O)C(C(N)=O)=C(O)[C@@H](N(C)C)[C@@H]3C[C@@H]2C4)C1	0.5 (≈ 0.887 µM)	0.0625 (≈ 0.111 µM)	1 (≈ 1.77 µM)	16 (≈ 28.4 µM)	> 32	8 (≈ 14.2 µM)	8 (≈ 14.2 µM)	1 (≈ 1.77 µM)	2 (≈ 3.55 µM)	2 (≈ 3.55 µM)	4 (≈ 7.1 µM)	4 (≈ 7.1 µM)	16 (≈ 28.4 µM)	0.5 (≈ 0.887 µM)
CC(=O)NC1CN(Cc2ccc3cc4c(c(O)c3c2)C(=O)C2=C(O)[C@]3(O)C(=O)C(C(N)=O)=C(O)[C@@H](N(C)C)[C@@H]3C[C@@H]2C4)C1	2 (≈ 3.39 µM)	0.25 (≈ 0.423 µM)	2 (≈ 3.39 µM)	16 (≈ 27.1 µM)	> 32	8 (≈ 13.5 µM)	16 (≈ 27.1 µM)	2 (≈ 3.39 µM)	16 (≈ 27.1 µM)	4 (≈ 6.77 µM)	16 (≈ 27.1 µM)	8 (≈ 13.5 µM)	16 (≈ 27.1 µM)	2 (≈ 3.39 µM)
CN(C)[C@@H]1C(O)=C(C(N)=O)C(=O)[C@@]2(O)C(O)=C3C(=O)c4c(cc5ccc(CN6CC(F)(F)C6)cc5c4O)C[C@H]3C[C@@H]12	1 (≈ 1.76 µM)	2 (≈ 3.51 µM)	1 (≈ 1.76 µM)	> 32	> 32	> 32	1 (≈ 1.76 µM)	1 (≈ 1.76 µM)	> 32	> 32	> 32	1 (≈ 1.76 µM)	> 32	4 (≈ 7.02 µM)
CN(C)[C@@H]1C(O)=C(C(N)=O)C(=O)[C@@]2(O)C(O)=C3C(=O)c4c(c(F)c5ccc(CN6CCCC6)cc5c4O)C[C@H]3C[C@@H]12	0.125 (≈ 0.221 µM)	0.0313 (≈ 0.0553 µM)	0.25 (≈ 0.442 µM)	4 (≈ 7.07 µM)	32 (≈ 56.6 µM)	4 (≈ 7.07 µM)	1 (≈ 1.77 µM)	0.125 (≈ 0.221 µM)	0.25 (≈ 0.442 µM)	1 (≈ 1.77 µM)	2 (≈ 3.54 µM)	1 (≈ 1.77 µM)	4 (≈ 7.07 µM)	0.0313 (≈ 0.0553 µM)
COc1c2c(c(O)c3cc(CN4CCCC4)ccc13)C(=O)C1=C(O)[C@]3(O)C(=O)C(C(N)=O)=C(O)[C@@H](N(C)C)[C@@H]3C[C@@H]1C2	0.125 (≈ 0.216 µM)	0.0156 (≈ 0.027 µM)	0.25 (≈ 0.433 µM)	8 (≈ 13.8 µM)	16 (≈ 27.7 µM)	4 (≈ 6.92 µM)	4 (≈ 6.92 µM)	0.25 (≈ 0.433 µM)	1 (≈ 1.73 µM)	1 (≈ 1.73 µM)	4 (≈ 6.92 µM)	2 (≈ 3.46 µM)	8 (≈ 13.8 µM)	0.25 (≈ 0.433 µM)
CNCc1ccc2c(N(C)C)c3c(c(O)c2c1)C(=O)C1=C(O)[C@]2(O)C(=O)C(C(N)=O)=C(O)[C@@H](N(C)C)[C@@H]2C[C@@H]1C3	0.5 (≈ 0.908 µM)	0.125 (≈ 0.227 µM)	0.25 (≈ 0.454 µM)	32 (≈ 58.1 µM)	> 32	8 (≈ 14.5 µM)	4 (≈ 7.26 µM)	0.5 (≈ 0.908 µM)	2 (≈ 3.63 µM)	2 (≈ 3.63 µM)	4 (≈ 7.26 µM)	2 (≈ 3.63 µM)	32 (≈ 58.1 µM)	0.5 (≈ 0.908 µM)
COCCNCc1ccc2c(N(C)C)c3c(c(O)c2c1)C(=O)C1=C(O)[C@]2(O)C(=O)C(C(N)=O)=C(O)[C@@H](N(C)C)[C@@H]2C[C@@H]1C3	0.5 (≈ 0.841 µM)	0.0625 (≈ 0.105 µM)	0.5 (≈ 0.841 µM)	32 (≈ 53.8 µM)	> 32	16 (≈ 26.9 µM)	8 (≈ 13.5 µM)	1 (≈ 1.68 µM)	2 (≈ 3.36 µM)	4 (≈ 6.73 µM)	16 (≈ 26.9 µM)	8 (≈ 13.5 µM)	32 (≈ 53.8 µM)	1 (≈ 1.68 µM)
CN(C)[C@@H]1C(O)=C(C(N)=O)C(=O)[C@@]2(O)C(O)=C3C(=O)c4c(cc5ccc(F)cc5c4O)C[C@H]3C[C@@H]12	0.25 (≈ 0.518 µM)	2 (≈ 4.15 µM)	0.5 (≈ 1.04 µM)	> 32	> 32	> 32	0.5 (≈ 1.04 µM)	0.25 (≈ 0.518 µM)	4 (≈ 8.29 µM)	16 (≈ 33.2 µM)	> 32	0.5 (≈ 1.04 µM)	> 32	8 (≈ 16.6 µM)
CN(C)c1c2c(c(O)c3cc(F)ccc13)C(=O)C1=C(O)[C@]3(O)C(=O)C(C(N)=O)=C(O)[C@@H](N(C)C)[C@@H]3C[C@@H]1C2	0.125 (≈ 0.238 µM)	2 (≈ 3.81 µM)	0.25 (≈ 0.476 µM)	> 32	> 32	> 32	0.25 (≈ 0.476 µM)	0.25 (≈ 0.476 µM)	16 (≈ 30.4 µM)	> 32	> 32	1 (≈ 1.9 µM)	> 32	4 (≈ 7.61 µM)
CCCOc1c2c(c(O)c3cc(CN4CCC4)ccc13)C(=O)C1=C(O)[C@]3(O)C(=O)C(C(N)=O)=C(O)[C@@H](N(C)C)[C@@H]3C[C@@H]1C2	0.25 (≈ 0.423 µM)	0.0156 (≈ 0.0264 µM)	0.125 (≈ 0.211 µM)	32 (≈ 54.1 µM)	32 (≈ 54.1 µM)	16 (≈ 27 µM)	2 (≈ 3.38 µM)	0.25 (≈ 0.423 µM)	1 (≈ 1.69 µM)	2 (≈ 3.38 µM)	8 (≈ 13.5 µM)	2 (≈ 3.38 µM)	16 (≈ 27 µM)	0.0625 (≈ 0.106 µM)
CC(C)Oc1c2c(c(O)c3cc(CN4CCC4)ccc13)C(=O)C1=C(O)[C@]3(O)C(=O)C(C(N)=O)=C(O)[C@@H](N(C)C)[C@@H]3C[C@@H]1C2	0.25 (≈ 0.423 µM)	0.0313 (≈ 0.0529 µM)	0.125 (≈ 0.211 µM)	32 (≈ 54.1 µM)	> 32	16 (≈ 27 µM)	4 (≈ 6.76 µM)	0.5 (≈ 0.845 µM)	2 (≈ 3.38 µM)	4 (≈ 6.76 µM)	16 (≈ 27 µM)	4 (≈ 6.76 µM)	16 (≈ 27 µM)	0.0625 (≈ 0.106 µM)
COCCOc1c2c(c(O)c3cc(CN4CCC4)ccc13)C(=O)C1=C(O)[C@]3(O)C(=O)C(C(N)=O)=C(O)[C@@H](N(C)C)[C@@H]3C[C@@H]1C2	0.5 (≈ 0.823 µM)	0.0313 (≈ 0.0515 µM)	0.25 (≈ 0.411 µM)	> 32	> 32	8 (≈ 13.2 µM)	2 (≈ 3.29 µM)	0.5 (≈ 0.823 µM)	4 (≈ 6.58 µM)	2 (≈ 3.29 µM)	8 (≈ 13.2 µM)	2 (≈ 3.29 µM)	32 (≈ 52.7 µM)	0.25 (≈ 0.411 µM)
CNCc1ccc2cc3c(c(O)c2c1)C(=O)C1=C(O)[C@]2(O)C(=O)C(C(N)=O)=C(O)[C@@H](N(C)C)[C@@H]2C[C@@H]1C3	1 (≈ 1.97 µM)	0.0625 (≈ 0.123 µM)	0.5 (≈ 0.985 µM)	8 (≈ 15.8 µM)	16 (≈ 31.5 µM)	2 (≈ 3.94 µM)	4 (≈ 7.88 µM)	0.5 (≈ 0.985 µM)	4 (≈ 7.88 µM)	1 (≈ 1.97 µM)	4 (≈ 7.88 µM)	4 (≈ 7.88 µM)	16 (≈ 31.5 µM)	1 (≈ 1.97 µM)
CCCNCc1ccc2cc3c(c(O)c2c1)C(=O)C1=C(O)[C@]2(O)C(=O)C(C(N)=O)=C(O)[C@@H](N(C)C)[C@@H]2C[C@@H]1C3	0.25 (≈ 0.467 µM)	0.0156 (≈ 0.0291 µM)	0.5 (≈ 0.934 µM)	4 (≈ 7.47 µM)	32 (≈ 59.7 µM)	2 (≈ 3.73 µM)	4 (≈ 7.47 µM)	0.5 (≈ 0.934 µM)	1 (≈ 1.87 µM)	1 (≈ 1.87 µM)	2 (≈ 3.73 µM)	2 (≈ 3.73 µM)	4 (≈ 7.47 µM)	0.25 (≈ 0.467 µM)
CN(C)Cc1ccc2cc3c(c(O)c2c1)C(=O)C1=C(O)[C@]2(O)C(=O)C(C(N)=O)=C(O)[C@@H](N(C)C)[C@@H]2C[C@@H]1C3	0.25 (≈ 0.479 µM)	0.0313 (≈ 0.06 µM)	0.25 (≈ 0.479 µM)	4 (≈ 7.67 µM)	> 32	2 (≈ 3.83 µM)	1 (≈ 1.92 µM)	0.25 (≈ 0.479 µM)	2 (≈ 3.83 µM)	1 (≈ 1.92 µM)	2 (≈ 3.83 µM)	1 (≈ 1.92 µM)	4 (≈ 7.67 µM)	0.125 (≈ 0.24 µM)
CCN(C)Cc1ccc2cc3c(c(O)c2c1)C(=O)C1=C(O)[C@]2(O)C(=O)C(C(N)=O)=C(O)[C@@H](N(C)C)[C@@H]2C[C@@H]1C3	0.5 (≈ 0.934 µM)	0.125 (≈ 0.233 µM)	0.25 (≈ 0.467 µM)	32 (≈ 59.7 µM)	> 32	4 (≈ 7.47 µM)	4 (≈ 7.47 µM)	0.5 (≈ 0.934 µM)	2 (≈ 3.73 µM)	2 (≈ 3.73 µM)	8 (≈ 14.9 µM)	2 (≈ 3.73 µM)	16 (≈ 29.9 µM)	0.25 (≈ 0.467 µM)
CN(Cc1ccc2cc3c(c(O)c2c1)C(=O)C1=C(O)[C@]2(O)C(=O)C(C(N)=O)=C(O)[C@@H](N(C)C)[C@@H]2C[C@@H]1C3)c1ccccc1	1 (≈ 1.71 µM)	2 (≈ 3.43 µM)	1 (≈ 1.71 µM)	> 32	> 32	> 32	4 (≈ 6.85 µM)	4 (≈ 6.85 µM)	> 32	> 32	> 32	8 (≈ 13.7 µM)	> 32	2 (≈ 3.43 µM)
